CHRM4 antagonist – blocks acetylcholine activation of human M4 receptor. P08173. CHO-hM4 cells, ACh EC80, Fluo-8 calcium fluorescence. inhibition, % at 3 µM. 360,000 tested, 0.73% active;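 active = inhibition above its plate's cutoff, the mean inhibition of sample wells plus 3 SD, cut at about 27% in these data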;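 also: 0% = acetylcholine EC80 with DMSO and 100% = DMSO without agonist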
CHRM5 PAM – CHRM5 positive allosteric modulation | P08912 | CHO-K1 hM5, Fluo-8 calcium, ACh EC20 PAM; 0% = ACh EC20, 100% = ACh EC100 | activation, % at 3 µM | 360,000 tested, 0.3% active;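 active = activation above the run cutoff, the mean activation of all test compounds plus 3 SD, cut at about 18% in these data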
Target sequence (P08912 whole entry, looked up): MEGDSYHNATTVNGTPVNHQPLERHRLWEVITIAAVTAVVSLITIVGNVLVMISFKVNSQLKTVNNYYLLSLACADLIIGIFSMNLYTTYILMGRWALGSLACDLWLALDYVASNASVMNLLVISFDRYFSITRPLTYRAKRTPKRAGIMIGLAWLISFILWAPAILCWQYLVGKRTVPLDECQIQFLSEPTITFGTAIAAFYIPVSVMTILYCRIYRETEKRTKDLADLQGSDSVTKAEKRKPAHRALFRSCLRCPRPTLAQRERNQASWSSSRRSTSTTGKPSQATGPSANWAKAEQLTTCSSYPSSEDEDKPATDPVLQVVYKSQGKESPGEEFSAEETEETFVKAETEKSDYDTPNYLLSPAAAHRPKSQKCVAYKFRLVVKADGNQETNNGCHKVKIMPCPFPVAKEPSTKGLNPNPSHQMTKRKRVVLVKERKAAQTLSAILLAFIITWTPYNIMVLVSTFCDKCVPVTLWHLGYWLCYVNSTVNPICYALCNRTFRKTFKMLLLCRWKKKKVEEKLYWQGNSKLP
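Assay system – human M5 receptor in CHO-K1 cells · Read-out – % activation, ACh-normalized · Technique – Fluo-8 calcium fluorescence · Dosing – single-point, 3 µM nominal · Incubation – Fluo-8 loading 80 min at 37 °C plus 30 min room temperature · Repeats – singlicate, one well per test compound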
CHRM4 PAM – potentiates acetylcholine response at human M4 receptor. P08173. CHO-K1 hM4/Gqi5, Fluo-8 calcium fluorescence, ACh EC20; 0% = ACh EC20, 100% = maximal ACh. activation, % at 3 µM. 360,000 tested, 0.4% active. AID 624126;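 active = activation above its plate's cutoff, the mean activation of sample wells plus 3 SD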
CHRM5 antagonist – antagonists of human muscarinic M5 receptor (CHRM5). P08912. inhibition, % at 3 µM. 360,000 tested, 0.59% active. AID 624040. CHO-hM5 cells, Fluo-8 calcium fluorescence, ACh EC80;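 active = inhibition above a per-plate cutoff, the mean of that plate's test compounds plus 3 SD, cut at about 27% in these data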;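 also: 0% = acetylcholine EC80 with DMSO and 100% = DMSO without agonist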
CHRM5 agonist – agonists of human muscarinic M5 receptor (CHRM5); P08912; CHO-K1 hM5 cells, Fluo-8 calcium fluorescence; 0% DMSO wells, 100% maximal acetylcholine response; activation, % at 3 µM; 360,000 tested, 0.19% active; AID 624037;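 active = activation above the run's mean over test compounds plus 3 SD, cut at about 23% in these data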;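 also: signal is peak over basal fluorescence ratio across the kinetic read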
CHRM4 agonist – CHRM4 agonism in calcium assay; P08173; CHO-K1 hM4/Gqi5, Fluo-8 calcium fluorescence; vehicle 0%, full acetylcholine response 100%; activation, % at 3 µM; 360,000 tested, 0.14% active; AID 624127;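 active = activation above the run mean over all test wells plus 3 SD, cut at about 32% in these data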;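 also: peak over basal fluorescence ratio per well then scaled between controls; 0% = DMSO wells and 100% = acetylcholine at EC100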
* hit, by the source's call; ! = a repeat was not active. A selection: hits, their analogues and other compounds. The true share with any hit is near 1.8%.

SMILES | CHRM4 antagonist | CHRM5 PAM | CHRM4 PAM | CHRM5 antagonist | CHRM5 agonist | CHRM4 agonist
CCC(C)Sc1cc(-c2nc3ccc(C)cn3c2NCc2ccccc2)ccc1OC (stereo unspecified) | 72* | -39 | -13 | 29*! | -2 | 15
CC(NC(=O)c1ccc(NC2=NC3CS(=O)(=O)CC3S2)cc1)c1ccccc1 (stereo unspecified) | 94* | -18 | -18 | 13 | -1 | 0
Cc1cccc(C)c1NC(=O)C(c1ccncc1)n1c(=O)c(-c2cc3ccccc3[nH]2)nc2ccccc21 (stereo unspecified) | 4 | -5 | -4 | 5 | 3 | 20
COc1cc(/C=C/C(O)=C/C(=O)/C=C/c2ccc(O)cc2)ccc1O | 27* | -35 | -17 | 41* | 48* | 50*
Cc1cc(C)c(OCC(=O)Nc2ccc(NC(=O)c3ccco3)cc2)c([N+](=O)[O-])c1 | -2 | 26* | -1 | -2 | 0 | 4
CCCN(CC(=O)Nc1ccc(F)c(F)c1F)C(=O)C1CC(=O)N(Cc2ccccc2)C1 (stereo unspecified) | -12 | 0 | 21* | 6 | -2 | 3
OC(CCN1CCCCC1)(c1ccccc1)C1C[C@@H]2C=C[C@H]1C2 (stereo partly specified) | 99* | -18 | -17 | 98* | -1 | 1
O=C(NNC(=O)c1cccc2ccccc12)c1ccccc1O | -14 | -1 | 17* | 7 | -1 | 7
CC(C)(C)[C@H](NC(=O)c1ccc(N)c(Cl)c1)C(=O)N1CCC[C@H]1C(=O)N[C@H](C#N)CC(=O)O | -2 | 5 | 7 | 12 | 0 | 0
CC(=O)C1=C(O)C(=O)N(c2ccc(C)cc2)C1c1ccc([N+](=O)[O-])cc1 (stereo unspecified) | 3 | 1 | 4 | -2 | 2 | 1
COc1ccc(O)c(C(=O)/C=C/c2cc3ccccc3o2)c1 | -16 | 5 | 19* | 4 | -1 | 1
CCCn1nc(C(=O)N2CCN(S(=O)(=O)c3ccc(C)c(C)c3)CC2)c2ccccc2c1=O | 2 | -3 | -9 | 3 | 2 | 9

From PubChem BioAssay
